Bioassay records from PubChem BioAssay.
TMEM16A act = activators or potentiators of mouse TMEM16A chloride channel; hit rate 0.3% among 340,000; B-score at 10 µM; HEK293 TMEM16A/YFP-H148Q/I152L, iodide quench fluorescence; active compounds read low; Q8BHY3;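 active means fluorescence-ratio B-score plate-corrected deviation score at least 3 library SD below zero, with starting fluorescence score within 5 deviations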;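 further: channel opened by trigger with iodide after compound preincubation; score built on the fluorescence ratio of max minus min over baseline; more negative score means more quench and so TMEM16A activation or potentiation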
Target sequence (Q8BHY3 whole entry, looked up): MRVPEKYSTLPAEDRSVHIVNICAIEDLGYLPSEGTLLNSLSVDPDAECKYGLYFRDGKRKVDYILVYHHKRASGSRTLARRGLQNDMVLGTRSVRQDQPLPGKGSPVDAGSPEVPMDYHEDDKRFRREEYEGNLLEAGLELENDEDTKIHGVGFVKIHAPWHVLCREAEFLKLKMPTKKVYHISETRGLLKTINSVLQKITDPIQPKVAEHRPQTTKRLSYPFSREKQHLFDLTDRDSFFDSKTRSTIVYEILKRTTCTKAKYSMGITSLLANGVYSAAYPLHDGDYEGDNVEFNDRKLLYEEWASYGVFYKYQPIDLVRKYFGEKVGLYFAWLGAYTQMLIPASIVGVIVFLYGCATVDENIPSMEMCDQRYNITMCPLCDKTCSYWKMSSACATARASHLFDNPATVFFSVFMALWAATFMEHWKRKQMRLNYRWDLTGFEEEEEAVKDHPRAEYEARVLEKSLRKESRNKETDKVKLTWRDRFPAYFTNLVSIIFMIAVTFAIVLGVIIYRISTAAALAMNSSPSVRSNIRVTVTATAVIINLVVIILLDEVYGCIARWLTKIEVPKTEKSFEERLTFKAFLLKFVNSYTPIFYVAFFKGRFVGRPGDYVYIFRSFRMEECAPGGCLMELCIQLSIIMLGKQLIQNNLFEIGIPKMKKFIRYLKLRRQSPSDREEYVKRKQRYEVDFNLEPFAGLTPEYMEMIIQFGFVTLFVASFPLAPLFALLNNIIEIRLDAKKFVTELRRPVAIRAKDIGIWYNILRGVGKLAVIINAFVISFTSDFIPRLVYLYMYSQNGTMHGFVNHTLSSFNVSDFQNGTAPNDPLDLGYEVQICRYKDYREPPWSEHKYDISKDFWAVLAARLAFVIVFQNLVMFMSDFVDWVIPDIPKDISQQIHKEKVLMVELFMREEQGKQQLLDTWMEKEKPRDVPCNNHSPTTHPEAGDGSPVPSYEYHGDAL
Beta apoptosis = beta cell apoptosis inhibition | INS-1E cytokine-induced death, ATP luminescence, 48 h; percent of positive-control rescue, neutral wells zero | protection from apoptosis, % (no concentration beside the values) | hit rate 0.8% among 300,000;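 active means Every replicate reaches about 75%, or at least half do and their mean reaches it too, limit read from the data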;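 further: higher means more ATP so stronger rescue from cytokine killing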
MC4R antag cAMP = antagonists of human melanocortin 4 receptor (MC4R); P32245; MC4R-expressing cells, MTII-stimulated cAMP, LANCE TR-FRET; inhibition, % at 6.5 µM; hit rate 0.48% among 360,000; AID 540295;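 active means inhibition above its plate's cutoff, the mean of tested wells on that plate plus 3 SD, cut at about 29% in these data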
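Material – human MC4R-expressing U2OS cells · Repeats – no replicates · Detection – TR-FRET with Eu-cAMP and labeled anti-cAMP, 671 nm · Times – compound 30 min, challenge 1 h, detection 1 h · Compound – single nominal compound dose of 6.5 µM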
MC4R ag barr = activates human MC4R beta-arrestin recruitment; P32245; U2OS MC4R beta-arrestin complementation, luminescence; percent of melanotan II response, DMSO zero; activation, % at 8.9 µM; hit rate 0.98% among 360,000; AID 540308;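 active means activation above a per-plate cutoff, the mean activation of sample wells on that plate plus 3 SD, cut at about 8% in these data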
TMEM16A inh = blocks the mouse calcium-activated chloride channel TMEM16A; HEK293 TMEM16A/YFP iodide influx fluorescence, ionomycin; normalized B-score (activity score, 25-100; higher = stronger inhibition) at 10 µM; hit rate 1.2% among 310,000; AID 588511;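 active means ratio plate-corrected score three or more library SD toward inhibition, starting fluorescence score within five deviations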;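 further: score derived from kinetic fluorescence span divided by baseline fluorescence per well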
CSC inhib = blocks cancer stem cells | cancer stem cell-like cells viability, luminescence | inhibition, % at 7.5 µM | hit rate 1.1% among 300,000 | AID 2717; in the data active means inhibition above about 75%; tested in HMLE shEcad cells
TMEM16A reconf = reconfirmed blocker of mouse TMEM16A calcium-activated chloride channel. shares compounds with TMEM16A inh. HEK293 TMEM16A/YFP-H148Q, iodide quench fluorescence; ionomycin added to raise cell calcium. inhibition, % at 10 µM. hit rate 39% among 2,300;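 active means mean duplicate percent inhibition, scaled so buffer wells are 0 and the reference blocker 100, over three buffer SD above buffer mean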
HEK293 Ca mobil = alters calcium mobilization in TMEM16A HEK293 cells, counter-screen. TMEM16A/YFP HEK293, Fluo4 calcium mobilization. calcium response (% of ionomycin), % at 10 µM. shares compounds with TMEM16A inh. hit rate 2% among 2,300;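 active means duplicate-averaged calcium signal over 20% of the ionomycin maximum, relative to buffer baseline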;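 further: each well's signal is peak minus trough fluorescence divided by its pre-addition baseline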
YFP-HEK293 quench = parental YFP-HEK293 iodide quench counter-screen activity; YFP ratio F(max-min)/F0 at 10 µM; 2,300 tested, under 10 active; AID 652233; ionomycin; shares compounds with TMEM16A inh;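 active means yellow fluorescent protein signal ratio exceeding the buffer control mean by over 5 SD of those controls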;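 further: ratio is mean of duplicate wells from kinetic YFP trace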
ClC-1 rat inh = selectivity of TMEM16A inhibitors: inhibition of rat ClC-1 chloride channel. shares compounds with TMEM16A inh. CHO ClC-1-YFP, iodide influx fluorescence quench; iodide control reads 0, buffer control 100. ratio percent, % at 10 µM. 2,300 tested, under 10 active. AID 652236;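 active means duplicate-mean ratio percent above the mean of iodide-only control wells, which defines zero, plus 5 of their SD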;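 further: higher percent means stronger block of ClC-1 iodide influx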
Large screens that a line does not name were inactive (follow-up assays come after a bar, where shown). An excerpt weighted towards active compounds, which were near 3.8% of everything screened.

CNC(=O)Nc1cccc(-c2cc(-c3c(Cl)cccc3Cl)no2)c1	TMEM16A inh 100 | TMEM16A reconf 26% | HEK293 Ca mobil inactive | YFP-HEK293 quench inactive | ClC-1 rat inh inactive
CCOC(=O)c1c(NC(=O)c2nn(CC)cc2Br)c(C#N)nn1-c1ccccc1	TMEM16A inh 100 | TMEM16A reconf inactive | HEK293 Ca mobil inactive | YFP-HEK293 quench inactive | ClC-1 rat inh inactive
C/C(=N\NC(=O)C(c1ccccc1)c1ccccc1)c1ccc(O)cc1	none
CCn1c2ccccc2c2cc([N+](=O)[O-])ccc21	none
COc1cccc(C(=O)Nc2cccc(-c3nnc(-c4ccco4)o3)c2)c1	TMEM16A inh 25 | TMEM16A reconf 23% | HEK293 Ca mobil inactive | YFP-HEK293 quench inactive | ClC-1 rat inh inactive
CCc1nc2c(OCc3ccccc3C(=O)OC)cccn2c1N(C)C(=O)Nc1ccccc1OC	none (no result: TMEM16A act, Beta apoptosis, TMEM16A inh, CSC inhib)
O=C(N/N=C/c1sc(N2CCOCC2)nc1-c1ccccc1)c1cccc(S(=O)(=O)N2CCOCC2)c1	Beta apoptosis 113 | TMEM16A reconf inactive | HEK293 Ca mobil inactive | YFP-HEK293 quench inactive | ClC-1 rat inh inactive
CC1CCC2(CC1)NC(=O)N(CC(=O)N1CCN(c3ccccc3)CC1)C2=O (centres undefined)	none (no result: TMEM16A inh)
Cc1ccc(S(=O)(=O)NC(CC(C)C)C(=O)N2CCN(C/C=C/c3ccccc3)CC2)cc1 (centres undefined)	none (no result: TMEM16A inh)
Cc1cc(N2CCOCC2)cc(C)[n+]1[O-]	TMEM16A inh 25 | TMEM16A reconf inactive | HEK293 Ca mobil inactive | YFP-HEK293 quench inactive | ClC-1 rat inh inactive
CCCNC(=O)C1(C)CCCN(Cc2ccc(Oc3ccccc3)cc2)C1 (centres undefined)	none (no result: TMEM16A act, Beta apoptosis, TMEM16A inh, CSC inhib)
COc1ccc(/C=C2\CC/C(=C\c3ccc(OC)c(OC)c3)C2=O)cc1OC	none
N/C(=N\OC(=O)c1cccc(F)c1)c1ccccc1	TMEM16A inh 25 | TMEM16A reconf inactive | HEK293 Ca mobil inactive | YFP-HEK293 quench inactive | ClC-1 rat inh inactive
CCOc1ccc(C(=O)O/N=C(\N)c2ccccn2)cc1	none
COc1cccc2sc(=NC(=O)CS(=O)(=O)c3ccc(Cl)cc3)n(C)c12	none (no result: Beta apoptosis)
O=C(C1=C(O)/C(=C/c2ccc(O)cc2)CCC1)C(F)(F)F	TMEM16A inh 25 | TMEM16A reconf inactive | HEK293 Ca mobil inactive | YFP-HEK293 quench inactive | ClC-1 rat inh inactive
Cc1ccccc1NC(=O)CN1C(=O)S/C(=C\c2ccc(-c3cc(C(=O)O)ccc3C)o2)C1=O	none (no result: Beta apoptosis, TMEM16A inh, CSC inhib)
CCCOc1ncnc2c1[nH]c1ccccc12	none
CCOC(=O)CCSc1nc(C(C)(C)C)cc(C(F)(F)F)c1C#N	TMEM16A inh 100 | TMEM16A reconf inactive | HEK293 Ca mobil inactive | YFP-HEK293 quench inactive | ClC-1 rat inh inactive
CN(CC(=O)NCCc1ccc(F)cc1)Cc1ccc(Br)cc1	none (no result: CSC inhib)
Cc1cc(C)n(Cc2cccc(C(=O)N/N=C/c3ccncc3)c2)n1	none
COc1cc2ccccc2cc1C(=O)Nc1ccccc1Cl	TMEM16A inh 100, CSC inhib inconclusive | TMEM16A reconf 70.0% | HEK293 Ca mobil inactive | YFP-HEK293 quench inactive | ClC-1 rat inh inactive
O=C(c1cccc(COc2ccc(Cl)cc2Cl)c1)N1CCN(c2ccccn2)CC1	TMEM16A inh 100 (no result: Beta apoptosis) | TMEM16A reconf inactive | HEK293 Ca mobil inactive | YFP-HEK293 quench inactive | ClC-1 rat inh inactive
COc1cc(Cl)c(C)cc1NC(=O)CN(C)Cc1cccc(OC)c1OC	TMEM16A inh 25 | TMEM16A reconf 20% | HEK293 Ca mobil inactive | YFP-HEK293 quench inactive | ClC-1 rat inh inactive
CCN(CC)S(=O)(=O)c1cc(C(=O)OCC(=O)Nc2cccc(S(=O)(=O)N(C)C)c2)ccc1F	TMEM16A inh 25 | TMEM16A reconf inactive | HEK293 Ca mobil inactive | YFP-HEK293 quench inactive | ClC-1 rat inh inactive
O=C1c2cccnc2Oc2ccc(Cl)cc2N1Cc1ccc(F)cc1	none
CN1CCN(S(=O)(=O)c2ccc(N(C)Cc3c(F)cccc3Cl)nc2)CC1	none (no result: TMEM16A inh)
CCN1CCN(S(=O)(=O)c2ccc(Cl)c(C(=O)N(C)CCOc3ccc(Cl)cc3)c2)CC1	none
O=C1NCCNC1c1ccccc1 (centres undefined)	none (no result: Beta apoptosis, TMEM16A inh, CSC inhib)
COc1ccc(Cl)cc1NC(=O)C(C)N(C)Cc1ccc(C(F)(F)F)cc1 (centres undefined)	TMEM16A inh 100 | TMEM16A reconf inactive | HEK293 Ca mobil inactive | YFP-HEK293 quench inactive | ClC-1 rat inh inactive
Cc1ccc(S(=O)(=O)c2c(C)cc(C)[nH]c2=O)c(C)c1	none
CC(C)Oc1cc(NC(=O)CS(=O)CC(=O)Nc2cccc(C(F)(F)F)c2)c(Cl)cc1Cl (centres undefined)	TMEM16A inh 100 | TMEM16A reconf inactive | HEK293 Ca mobil inactive | YFP-HEK293 quench inactive | ClC-1 rat inh inactive
CCn1c(=O)c([N+](=O)[O-])c(N2CCSCC2)c2ccccc21	TMEM16A inh 25 | TMEM16A reconf inactive | HEK293 Ca mobil inactive | YFP-HEK293 quench inactive | ClC-1 rat inh inactive
Cc1nn(CC(=O)NCCc2ccc(Cl)cc2)c(=O)c2cccn12	none (no result: Beta apoptosis)
CCOc1ccc(S(=O)(=O)Nc2cc(Cl)ccc2O)cc1	TMEM16A inh 100 (no result: CSC inhib) | TMEM16A reconf 36.0% | HEK293 Ca mobil inactive | YFP-HEK293 quench inactive | ClC-1 rat inh inactive
CCOC(=O)C1CCCN(Cc2ccc(OC)c(OCc3ccccc3)c2)C1 (centres undefined)	none
CN(C)CCNC(=O)c1cccc(-c2cnc3c(NC=O)cc(-c4cccc(F)c4)cn23)c1	none (no result: TMEM16A act, Beta apoptosis, TMEM16A inh, CSC inhib)
O=C(NNC(=S)Nc1ccccc1)c1cc(Br)ccc1Cl	TMEM16A inh 25 | TMEM16A reconf 18% | HEK293 Ca mobil inactive | YFP-HEK293 quench inactive | ClC-1 rat inh inactive
CC(C)Cc1csc(NC(=O)c2ccc(Br)cc2)c1C(=O)O	TMEM16A inh 100 | TMEM16A reconf inactive | HEK293 Ca mobil inactive | YFP-HEK293 quench inactive | ClC-1 rat inh inactive
CCSc1nc(C)cc(C)c1S(=O)(=O)c1ccccc1C	TMEM16A inh 100 (no result: Beta apoptosis) | TMEM16A reconf inactive | HEK293 Ca mobil inactive | YFP-HEK293 quench inactive | ClC-1 rat inh inactive
Cc1noc(C)c1CSCC(=O)N1CCN(c2ccc(F)cc2)CC1	none
